Source: ChEMBL document CHEMBL1123036, “Synthesis and antiallergic activities of 1,3-oxazolo[4,5-h]quinolines” (J Med Chem, 1985)

Experiments:
[1] = test system: Rattus norvegicus; assay: Ability to inhibit passive cutaneous anaphylaxis in rat, when compound was injected intraperitoneally; type: functional; settings: ip
Summary of the method: (§1)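 Rat passive cutaneous anaphylaxis: the read-out was inhibition of IgE-mediated cutaneous wheal formation after antigen challenge. Compounds were given by the route and dose stated on the line.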

[2] = species on record: Rattus norvegicus; assay: Ability to inhibit passive cutaneous anaphylaxis in rat, when compound was injected perorally; type: functional; summary of the method: as §1
[3] = species on record: Rattus norvegicus; assay: In vitro ability to inhibit antigen-induced release of histamine (AIR) from rat peritoneal mast cells.; type: functional
Summary of the method: (§2)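 Rat peritoneal cells were collected by lavage and contained 5–10% mast cells. Histamine was measured by a radioenzymatic method instead of fluorometry, because some test agents fluoresce. Samples were incubated with [¹⁴C]methyl-S-adenosylmethionine and histamine-N-methyltransferase prepared from rat kidneys.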

[4] = test system: Rattus norvegicus; assay: Percentage inhibition against passive cutaneous anaphylaxis after injecting 10 mg/kg intraperitoneally in rat; type: functional; settings: route intraperitoneal; for inhibition in vivo at 10 mg/kg: Rattus norvegicus, ip; summary of the method: as §1
[5] = species on record: Rattus norvegicus; assay: (§3) In vitro ability to inhibit antigen-induced release of histamine (AIR) from rat peritoneal mast cells; type: functional
Summary of the method: (§4)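 Peritoneal cells collected from rats by lavage, containing 5–10% mast cells. Antigen-induced histamine release was quantified radioenzymatically rather than fluorometrically: samples were incubated with [¹⁴C]methyl-S-adenosylmethionine and histamine-N-methyltransferase prepared from rat kidneys.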

[6] = species on record: Rattus norvegicus; assay: Percentage inhibition against passive cutaneous anaphylaxis in rat, when injected perorally; type: functional
Summary of the method: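 Rat passive cutaneous anaphylaxis, an IgE-mediated cutaneous wheal formation model; compounds given orally before antigen challenge; read-out is percent inhibition of wheal formation.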

[7] = test system: Rattus norvegicus; assay: Percentage inhibition against passive cutaneous anaphylaxis after injecting 10 mg/kg perorally in rat; type: functional; settings: route oral; summary of the method: as §1
[8] = species on record: Rattus norvegicus; assay: Ability to inhibit anaphylactically induced release of histamine (AIR) from rat peritoneal mast cells; type: functional, cell-based; summary of the method: as §4
[9] = test system: Rattus norvegicus; assay: Percentage inhibition of 30 mg/kg compound against antigen-induced release of histamine (AIR) from rat mast cells; type: functional
[10] = species on record: Rattus norvegicus; assay: In vitro ability to inhibit antigen-induced release of histamine (AIR) from rat peritoneal mast cells; the compound was tested at a concentration of 50 uM.; type: functional, cell-based
[11] = test system: Rattus norvegicus; assay: Percentage inhibition against passive cutaneous anaphylaxis after injecting 125 mg/kg perorally in rat; type: functional; settings: route oral; summary of the method: as §1
[12] = species on record: Rattus norvegicus; assay: Ability to inhibit passive cutaneous anaphylaxis in rat, when compound was injected perorally.; type: functional; summary of the method: as §1
[13] = species on record: Rattus norvegicus; assay: as §3; type: functional, cell-based; summary of the method: as §4
[14] = test system: Rattus norvegicus; assay: Percentage inhibition against passive cutaneous anaphylaxis in rat, when injected intraperitoneally; type: functional; summary of the method: as §1
[15] = test system: Rattus norvegicus; assay: Percentage inhibition against passive cutaneous anaphylaxis after injecting 25 mg/kg perorally in rat; type: functional; settings: route oral; summary of the method: as §1
[16] = species on record: Rattus norvegicus; assay: In vitro ability to inhibit antigen-induced release of histamine (AIR) from rat mast cells; type: functional, cell-based; summary of the method: as §2
[17] = test system: Rattus norvegicus; assay: Ability to inhibit passive cutaneous anaphylaxis in rat, when compound was injected intraperitoneally.; type: functional; settings: ip; summary of the method: as §1
[18] = species on record: Rattus norvegicus; assay: In vitro ability to inhibit antigen-induced release of histamine (AIR) from rat mast cells; histamine release was assayed by a radioenzymatic method; type: functional, cell-based; summary of the method: as §2
[19] = test system: Rattus norvegicus; assay: Ability to inhibit passive cutaneous anaphylaxis in rat, when […] injected perorally; type: functional; settings: route oral; summary of the method: as §1

For `CC(=O)n1c(=O)oc2c3ncccc3ccc21`, the ED50 [1] was 10 mg/kg, the ED50 [2] was 4 mg/kg and the Inhibition [3] was <30%.

Compound `O=C(O)c1nc2cc(Cl)c3cccnc3c2o1` has an inhibition in vivo at 10 mg/kg [4] of 47%.

Compound `O=C(/C=C/c1ccccc1)n1c(=O)oc2c3ncccc3c(Cl)cc21` has an Inhibition [5] of 18% and an Inhibition [6] of 0%.

In the case of `Clc1cc2ncoc2c2ncccc12`, the inhibition in vivo at 10 mg/kg [7] is reported as 28%.

Compound `COc1ccccc1NC(=O)Oc1cccc2cccnc12` has an IC50 [8] of 2000 nM.

`COc1ccccc1C(=O)n1c(=O)oc2c3ncccc3c(Cl)cc21` was tested, and the Inhibition [5] was 16% and the Inhibition [6] was 34%.

Compound `CCOC(=O)n1c(=O)oc2c3ncccc3c(Cl)cc21` has an Inhibition [6] of 43%.

`Clc1cc2nc(-c3ccccc3)oc2c2ncccc12` was tested, and the inhibition in vivo at 10 mg/kg [7] was 3% and the inhibition in vivo at 30 mg/kg [9] was < 30%.

`Oc1nc2cc(Cl)c3cccnc3c2o1` showed a % inhibition [10] of 18% and an inhibition in vivo at 125 mg/kg [11] of 14%.

`Cn1c(=O)oc2c3ncccc3c(Cl)cc21` gave an ED50 [12] of 102 mg/kg and an inhibition in vivo at 125 mg/kg [11] of 51%.

For `Clc1cc2nc(C(Cl)(Cl)Cl)oc2c2ncccc12`, the IC50 [13] was 30 nM and the Inhibition [14] was 28%.

`CCOC(=O)c1nc2cc(Cl)c3cccnc3c2o1` was tested, and the IC50 [13] was 100 nM and the inhibition in vivo at 10 mg/kg [4] was 59%.

`O=C([O-])c1nc2cc(Cl)c3cccnc3c2o1.[Na+]` gave an IC50 [13] of 300 nM and an Inhibition [4] of 51%.

For `CC(=O)n1c(=O)oc2c3ncccc3c(Cl)cc21`, the Inhibition [6] was 15%.

For `Cc1nc2cc(Cl)c3cccnc3c2o1`, the IC50 [13] was 33000 nM and the inhibition in vivo at 10 mg/kg [7] was 15%.

For `Oc1nc2ccc3cccnc3c2o1`, the inhibition in vivo at 25 mg/kg [15] was 0%.

In the case of `CCOC(=O)Cc1nc2cc(Cl)c3cccnc3c2o1`, the inhibition in vivo at 10 mg/kg [4] is reported as 9%.

For `CN(C)C(=O)n1c(=O)oc2c3ncccc3c(Cl)cc21`, the Inhibition [5] was 0%.

`O=C([O-])c1cc(=O)c2c(OCC(O)COc3cccc4oc(C(=O)[O-])cc(=O)c34)cccc2o1.[Na+].[Na+]` [CROMOLYN SODIUM] gave an IC50 [16] of 3000 nM and an ED50 [17] of 6 mg/kg.

Work on `COC(=O)c1nc2cc(Cl)c3cccnc3c2o1` [QUAZOLAST] yielded an IC50 [18] of 300 nM, an ED50 [19] of 0.5 mg/kg and an ED50 [17] of 0.1 mg/kg. It also gave an inhibition in vivo at 10 mg/kg [4] of 100%.
